Screening results from PubChem.
Compounds with a hit are over-represented: about 3.1% of the library has one in this group of screens.
KCNK9 inh: blocks the human KCNK9 two-pore domain potassium channel. AID 488922. 310,000 tested, 1.2% active. B-score at 10 µM. HEK293 KCNK9, FluxOR thallium flux fluorescence; hits give low values. Q9NPC2;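 active means ratio B-score over 3 SD below the library mean, with starting fluorescence within 5 SD of its mean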;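 further: negative B-score means less thallium flux so channel inhibition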
KCNK3 block: human KCNK3 channel inhibition, primary screen. 340,000 tested, 0.84% active. O14649. CHO-KCNK3 thallium flux, FluxOR fluorescence; hits give low values. B-score at 10 µM;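 active means B-score under library mean minus 4 SD, starting fluorescence ratio at most library mean plus 5 SD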;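 further: more negative B-score means stronger inhibition of thallium flux through KCNK3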
Target sequence (O14649 whole entry, looked up): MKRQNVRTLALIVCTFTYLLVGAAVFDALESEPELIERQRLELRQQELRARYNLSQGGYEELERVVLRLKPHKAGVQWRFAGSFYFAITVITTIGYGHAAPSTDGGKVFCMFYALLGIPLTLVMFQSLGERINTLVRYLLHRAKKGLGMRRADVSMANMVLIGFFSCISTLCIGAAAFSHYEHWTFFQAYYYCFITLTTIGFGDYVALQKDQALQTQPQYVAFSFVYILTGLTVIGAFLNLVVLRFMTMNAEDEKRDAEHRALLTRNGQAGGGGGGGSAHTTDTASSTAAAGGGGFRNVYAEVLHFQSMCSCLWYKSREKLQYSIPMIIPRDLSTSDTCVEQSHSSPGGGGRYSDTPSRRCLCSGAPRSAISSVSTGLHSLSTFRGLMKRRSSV
KCNQ1 block: inhibitors of human KCNQ1 potassium channel | P51787 | CHO-K1 KCNQ1, FluxOR thallium flux fluorescence; hits give high values | B-score at 10 µM | 310,000 tested, 1.3% active | AID 2642;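 active means compounds whose thallium flux B-score, printed positive for inhibition, exceeds three library SD while starting fluorescence stays within three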;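 further: channel opened by potassium depolarization with thallium stimulus after 20 min compound exposure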
hERG rescue: shields human hERG channel from block by proarrhythmic agents | activation (rescue from dofetilide block), less the hit threshold, % at 10 µM | CHO-hERG, FluxOR thallium flux, dofetilide IC70 present | 310,000 tested, 0.51% active | AID 1511 | Q12809;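 active means activation above the mean of controls blocked by dofetilide plus 5 SD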;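 further: thallium influx through hERG after potassium depolarization seen as dye fluorescence rise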
KCNQ1 act: potentiators or activators of human KCNQ1 potassium channel | 310,000 tested, 0.35% active | B-score at 10 µM | P51787 | CHO-K1 KCNQ1, thallium flux FluxOR fluorescence; hits give high values;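 active means fluorescence ratio B-score, a plate-corrected score, at least three library SD, with initial intensity B-score within 5 SD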
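Medium – assay buffer, equal DMSO in all wells · Material – CHO-K1 cell line with stable KCNQ1 potassium channel expression · Signal – kinetic FluxOR thallium fluorescence, 10-s 1-Hz baseline, 110-s post-stimulus read · Compound – single concentration per compound, DMSO matched to controls · Schedule – 37 °C overnight plating, 90-min dark dye load, 20-min compound pretreatment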
KCNQ1 block val: human KCNQ1 channel inhibition, validation assay; shares compounds with KCNQ1 block; KCNQ1 cell line, FluxOR thallium flux fluorescence; inhibition, % at 10 µM; 1,600 tested, 93% active; AID 588353;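 active means primary screen active, with duplicate mean exceeding buffer control mean plus 3 SD of buffer wells, cut at about 28% in these data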;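 further: 0% = buffer control ratio and 100% = XE991 inhibitor control ratio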
CHO KCNQ1 ctr: counter-screen for KCNQ1 inhibitors: effect in parental CHO cells | AID 588366 | shares compounds with KCNQ1 block | 1,600 tested, 21% active | fluorescence ratio (Tl flux) at 10 µM | parental CHO-K1, FluxOR thallium flux fluorescence ratio; hits give low values; zero means no signal rise above baseline;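 active means mean of duplicate thallium-flux fluorescence ratios in parental host cells more than 5 SD below the buffer control mean, cut at about 0.38 in these data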;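 further: ratio is peak minus minimum fluorescence divided by baseline fluorescence; actives read low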
KCNQ1 ephys val: confirmation of human KCNQ1 potassium channel inhibitors by electrophysiology | KCNQ1-CHO cells, automated patch clamp current | AID 624120 | shares compounds with KCNQ1 block | calls only at 10 µM | 490 tested, 20% active;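 active means KCNQ1 current drop exceeding 3 SD of negative control wells, seen in both duplicate runs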;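 further: steady state current during a 2 s step from -80 to +40 mV; negative values mean current inhibition and positive values mean potentiation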
KCNQ2 spec: KCNQ1 inhibitor that also blocks rat KCNQ2 channel. inhibition, % at 10 µM. KCNQ2 cells, FluxOR thallium flux fluorescence. shares compounds with KCNQ1 block. 1,600 tested, 71% active;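 active means mean percent inhibition of the KCNQ2 thallium signal more than 5 SD above the buffer-only control wells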;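 further: KCNQ2 expressed in CHO cells; 0% = buffer control wells and 100% = XE-991 inhibitor control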
KCNQ1-KCNE1 inh: human KCNQ1/KCNE1 inhibition in KCNQ1 specificity screen | shares compounds with KCNQ1 block | KCNQ1/KCNE1 cells, FluxOR thallium flux fluorescence | inhibition, % at 10 µM | 1,600 tested, 77% active;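 active means mean percent inhibition of duplicate wells above the buffer-only control mean plus 3 SD of those controls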;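 further: 0% = buffer only wells and 100% = XE-991 inhibitor control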
The depositor's hits bear a star; i = inactive; . = no result shown; + = active, no number.

SMILES	KCNK9 inh	KCNK3 block	KCNQ1 block	hERG rescue	KCNQ1 act	KCNQ1 block val	CHO KCNQ1 ctr	KCNQ2 spec	KCNQ1-KCNE1 inh	others
O=c1[nH]c(=S)[nH]c2c1C(c1ccc(Br)cc1)c1c([nH]c(=S)[nH]c1=O)O2	i	i	i	0	i	.	.	.	.
COc1ccc(Nc2nc(NC(C)(C)C)nc(N3CCCC3)n2)c(OC)c1	i	i	8*	-15	i	144*	0.32*	i	+
CCCc1ccc(-c2cc(C(=O)N3CCN(c4ccccn4)CC3)c3ccccc3n2)cc1	i	i	9*	-30	i	89*	0.45	114%*	104%*	KCNQ1 ephys val=i
COC(=O)c1c(C)oc2ccc(N(C(=O)c3ccncc3)S(=O)(=O)c3ccc4ccccc4c3)cc12	i	i	8*	-10	i	136*	0.4	110%*	140%*
Cc1ccc(OCC(O)CN2CCC(Cc3ccccc3)CC2)c(C)c1 (centres undefined)	i	i	7*	-17	i	31*	0.44	76%*	63%*
CC1CN(S(=O)(=O)c2cccc(C(=O)Nc3ccccc3N3CCCCC3)c2)CC(C)O1 (centres undefined)	i	i	7*	-9	i	76*	0.39	114%*	88%*
Fc1ccc(NC(=S)Nc2ccccc2N2CCOCC2)cc1Cl	i	i	9*	-22	i	0	0.5	i	i
O=C(COc1ccc(Nc2ccccc2)cc1)Nc1ccncc1	i	i	8*	-21	i	94*	0.54	i	i
COc1ccc(-c2nc3n(c(=O)c2C#N)CCS3)cc1	i	i	i	-8	i	.	.	.	.
O=C(c1ccco1)N1CCN(C(=S)NCc2ccc(F)cc2)CC1	i	i	i	-7	i	.	.	.	.
COc1ccc(F)cc1CN1CCN(c2ncnc3scc(-c4ccccc4)c23)CC1	i	i	7*	-10	i	117*	0.41	114%*	153%*	KCNQ1 ephys val=i
O=C(CCSc1ccccc1)N1CCN(c2ccccc2)CC1	i	i	7*	-12	i	26*	0.47	i	64%*
CCCOC(=O)C(C)n1cnc2scc(-c3ccc(C)cc3)c2c1=O (centres undefined)	i	i	9*	-3	i	93*	0.47	70%*	116%*	KCNQ1 ephys val=+
COc1ccc(C(=O)CC(=O)C(=O)Nc2cccc(F)c2)cc1	i	i	i	0	i	.	.	.	.
COC(=O)[C@@]1(Cc2ccccc2)[C@H]2C(=O)N(Cc3ccccc3)C(=O)[C@H]2[C@H]2CN=C(SCC3CC3)N21	.	i	.	.	.	.	.	.	.
CS(=O)(=O)Nc1ccc(-c2cc(/C=C3\SC(N)=NC3=O)c[nH]c2=O)cc1	i	i	i	-6	i	.	.	.	.
N#Cc1c(C(F)(F)F)cc(-c2ccc(Cl)cc2)[nH]c1=O	i	i	i	-3	i	.	.	.	.
Cc1cccc(C)c1OCc1cc(C(=O)N2CCN(c3ccccc3)CC2C)no1 (centres undefined)	i	i	8*	-14	i	86*	0.38*	117%*	120%*
CC1CC(=O)c2ccccc2C1C (centres undefined)	.	i	.	.	.	.	.	.	.
Cc1noc(C)c1NC(=O)N(C)C[C@H]1Oc2ccc(NS(=O)(=O)c3cn(C)cn3)cc2C(=O)N([C@H](C)CO)C[C@@H]1C	.	i	.	.	.	.	.	.	.
O=C(CCCN1C(=O)/C(=C\c2cccs2)SC1=S)NNC(=O)c1cccnc1	i	i	i	-6	i	.	.	.	.
COc1ccc(C)cc1NC(=O)CN1C(=O)COc2ccc(S(=O)(=O)N3CCC(C)CC3)cc21	i	i	i	-2	i	.	.	.	.
CC(C)c1ccc(-c2cc(C(=O)N3CCOCC3)c3cc(Br)ccc3n2)cc1	i	i	6*	-12	i	40*	0.43	131%*	i
COc1ccc(-c2csc(NC(=O)C3CC(=O)N(Cc4ccccc4)C3)n2)cc1OC (centres undefined)	i	i	6*	-12	i	123*	0.38	93%*	163%*	KCNQ1 ephys val=i
O=C(Nc1ccc(CN2CCCCC2)cc1)c1c(F)c(F)c(F)c(F)c1F	i	i	6*	-7	i	74*	0.52	i	44%*
SMILES	KCNK9 inh	KCNK3 block	KCNQ1 block	hERG rescue	KCNQ1 act	KCNQ1 block val	CHO KCNQ1 ctr	KCNQ2 spec	KCNQ1-KCNE1 inh	others
O=C(/C=C/c1ccc([N+](=O)[O-])cc1)c1ccco1	i	i	i	-6	i	.	.	.	.
Cc1ccc(C(=O)NC(=S)Nc2ccc(CN3CCCCC3)cc2)c(C)c1	i	i	6*	-14	i	58*	0.49	67%*	63%*
Cc1nc(NC(=O)CC(C)C)sc1-c1csc(Nc2ccc(Cl)cc2Cl)n1	i	i	i	-14	i	.	.	.	.
c1cncc(-c2nc(N3CCCCCC3)c3ccccc3n2)c1	i	i	i	-31	i	.	.	.	.
CCCCCC(=O)NC(=S)NC1C2CC3CC(C2)CC1C3 (centres undefined)	i	i	7*	-10	i	66*	0.48	79%*	64%*
CCN1c2ccccc2-c2nc3ccccc3n2C1c1ccncc1 (centres undefined)	i	i	i	-10	i	.	.	.	.
CC(Sc1nc(C(F)(F)F)nc2ccccc12)C(=O)NC1CCCC1 (centres undefined)	.	i	.	.	.	.	.	.	.
CC(C)(C)c1csc(NC(=O)C2COc3ccccc3O2)n1 (centres undefined)	i	i	7*	-9	i	68*	0.52	60%*	80%*
CC(C)(C)c1ccc(OCCC(=O)OCC(=O)N2c3ccccc3NC(=O)C2(C)C)cc1	i	i	7*	-32	i	120*	0.29*	140%*	56%*
Cc1cccc(OCc2nc(C#N)c(N3CC(C)CC(C)C3)o2)c1 (centres undefined)	i	-12*	8*	-11	i	103*	0.38*	i	104%*
Cn1nc(C(F)(F)F)c2cc(C(=O)Nc3ccc(Cl)cc3)sc21	i	i	i	-8	i	.	.	.	.
COc1ccc(-c2csc(N(C)C(=O)c3cccs3)n2)cc1	i	i	i	-9	i	.	.	.	.
